Data from ChEMBL document CHEMBL4699416, “Allocolchicinoids bearing a Michael acceptor fragment for possible irreversible binding of tubulin” (RSC Med Chem, 2020).
Activity calls are given as the source filed them. The calls are words filed in the database; no cut-off is given here.

Legend:
COLO357 [1] = experiment: Cytotoxicity against human COLO-357 cells assessed as inhibition of cell growth incubated for 72 hrs by MTT assay; format: functional, cell-based; settings: COLO357, 72 h
Method in brief: (§1)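 Cells in DMEM with 10% FCS, seeded 24 h before assay at 3 × 10^5 cells per mL and incubated overnight. DMSO stocks (20 mM) diluted to 20 μM–0.1 nM and added to cells for 72 h, with untreated controls. MTT added for the last 6 h, formazan dissolved in DMSO, OD read at 540 nm.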

BXPC-3 = experiment: Cytotoxicity against human BxPC-3 cells assessed as inhibition of cell growth incubated for 72 hrs by MTT assay; format: functional, cell-based; settings: BXPC-3, 72 h; method in brief: as §1
HaCaT = experiment: Cytotoxicity against human HaCaT cells assessed as inhibition of cell growth incubated for 72 hrs by MTT assay; format: functional, cell-based; method in brief: as §1
HEK293 = experiment: Cytotoxicity against human HEK293 cells assessed as inhibition of cell growth incubated for 72 hrs by MTT assay; format: functional, cell-based; settings: HEK293, 72 h; method in brief: as §1
COLO357 [2] = experiment: Induction of cell cycle arrest in human COLO357 cells assessed as G2/M phase at 5 uM incubated for 72 hrs by propidium iodide staining based flow cytometry analysis (reference value: 7.2 %); format: functional
COLO357 [3] = experiment: Induction of cell cycle arrest in human COLO357 cells assessed as G1 phase at 5 uM incubated for 72 hrs by propidium iodide staining based flow cytometry analysis (reference value: 91.1 %); format: functional
COLO357 [4] = experiment: Induction of apoptosis in human COLO357 cells at 5 uM incubated for 72 hrs by propidium iodide staining based flow cytometry analysis (reference value: 0.3 %); format: functional
[5] = Induction of cell cycle arrest in […] L929 cells assessed as G2/M phase at 5 uM incubated for 72 hrs by propidium iodide staining based flow cytometry analysis (reference value: 8 %); format: functional
[6] = Induction of cell cycle arrest in […] L929 cells assessed as G1 phase at 5 uM incubated for 72 hrs by propidium iodide staining based flow cytometry analysis (reference value: 91 %); format: functional
[7] = Induction of apoptosis in […] L929 cells at 5 uM incubated for 72 hrs by propidium iodide staining based flow cytometry analysis (reference value: 1.2 %); format: functional
COLO357 [8] = experiment: Induction of mitotic arrest in human COLO357 cells assessed as disruption of mitotic spindle arrangement at 5 uM incubated for 72 hrs by immunofluorescence based confocal microscopic analysis; format: functional, cell-based
Method in brief: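 COLO-357 cells (10^5 per coverslip) grown overnight, then exposed to 5 μM in complete medium for 72 h. Fixed in 1% paraformaldehyde and permeabilized with 0.1% Triton X100 in PBS. Stained with anti-β-tubulin antibody and AlexaFluor555 anti-mouse IgG, nuclei with Hoechst 33342, then imaged by confocal microscopy.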

[9] = Toxicity in iv dosed C57BL/6 mouse assessed as lethal dose measured after 40 to 48 hrs; format: organism-based; settings: in vivo, time 40-48 hrs; for LD50: C57BL/6, mouse; for LD100: mouse
Method in brief: (§2)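 Acute toxicity in C57BL/6 mice, 6–8 weeks old, 10 per group. Each mouse got one intravenous dose of 4, 7, 10 or 13 mg kg–1. The dose range was set in preliminary experiments. Signs of toxicity (ruffled fur, poor mobility, lower body temperature) and lethality were recorded at 24 h and 48 h after injection. Survivors at 48 h were followed for 1 week. LD50 and LD100 were derived.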

[10] = Toxicity in iv dosed C57BL/6 mouse assessed as lethal dose measured after 24 hrs; format: organism-based; settings: in vivo; method in brief: as §2
[11] = Inhibition of lamb brain tubulin polymerization assessed as reduction in microtubule formation incubated for 40 mins by spectrophotometric analysis; format: tissue-based, Ovis aries

Compound | IC50 (COLO357 [1]) | IC50 (BXPC-3) | IC50 (HaCaT) | IC50 (HEK293) | other results
COc1cc2c(c(OC)c1OC)-c1ccc(OC)c(=O)cc1[C@@H](NC(C)=O)CC2 [COLCHICINE] | 16 nM | 16 nM | 3 nM | 16 nM | Activity (COLO357 [2]): 61%; Activity (COLO357 [3]): 33%; Activity (COLO357 [4]): 10%; Activity [5]: 74%; Activity [6]: 30%; Activity [7]: 3%; Activity (COLO357 [8]): Active; LD50 [9]: 8.5 mg/kg; LD100 [9]: 10.9 mg/kg
C=CC(=O)OCC(=O)N[C@H]1CCc2cc(OC)c(OC)c(OC)c2-c2ccc(C(=O)OC)cc21 | 16 nM | 16 nM | 16 nM | 16 nM | –
COC(=O)c1ccc2c(c1)[C@@H](NC(=O)CNC(=O)/C=C/C(F)(F)F)CCc1cc(OC)c(OC)c(OC)c1-2 | 80 nM | 16 nM | 16 nM | 80 nM | –
C/C=C/C=C/C(=O)OCC(=O)N[C@H]1CCc2cc(OC)c(OC)c(OC)c2-c2cc3cc(COC(C)=O)oc3cc21 | 16 nM | 16 nM | 0.6 nM | 3 nM | –
C/C=C/C=C/C(=O)OCC(=O)N[C@H]1CCc2cc(OC)c(OC)c(OC)c2-c2ccc(C(=O)OC)cc21 | 3 nM | 3 nM | 0.6 nM | 3 nM | Activity [5]: 61%; Activity [6]: 40%; Activity [7]: 5.6%; Activity (COLO357 [8]): Active; LD50 at 24 h ([10]; C57BL/6, mouse): 6.1 mg/kg; LD100 ([10]; mouse, 24 h): 8.4 mg/kg; IC50 [11]: 6780 nM
COC(=O)c1ccc2c(c1)[C@@H](NC(=O)CNC(=O)C=C(C)C)CCc1cc(OC)c(OC)c(OC)c1-2 | 80 nM | 16 nM | 16 nM | 16 nM | –
C/C=C/C(=O)OCC(=O)N[C@H]1CCc2cc(OC)c(OC)c(OC)c2-c2ccc(C(=O)OC)cc21 | 16 nM | 16 nM | 3 nM | 3 nM | Activity (COLO357 [2]): 60%; Activity (COLO357 [3]): 32%; Activity (COLO357 [4]): 9.3%; Activity (COLO357 [8]): Active; LD50 [9]: 6.5 mg/kg; LD100 [9]: 9.8 mg/kg
C=CC(=O)NCC(=O)N[C@H]1CCc2cc(OC)c(OC)c(OC)c2-c2ccc(C(=O)OC)cc21 | 400 nM | 80 nM | 80 nM | 400 nM | –
C/C=C/C=C/C(=O)NCC(=O)N[C@H]1CCc2cc(OC)c(OC)c(OC)c2-c2ccc(C(=O)OC)cc21 | 16 nM | 3 nM | 3 nM | 16 nM | –
C/C=C/C=C/C(=O)NCC(=O)N[C@H]1CCc2cc(OC)c(OC)c(OC)c2-c2cc3cc(CO)oc3cc21 | 400 nM | 400 nM | 400 nM | 400 nM | –
COC(=O)c1ccc2c(c1)[C@@H](NC(=O)COC(=O)/C=C/C(F)(F)F)CCc1cc(OC)c(OC)c(OC)c1-2 | 16 nM | 16 nM | 16 nM | 16 nM | –
C/C=C/C(=O)NCC(=O)N[C@H]1CCc2cc(OC)c(OC)c(OC)c2-c2ccc(C(=O)OC)cc21 | 80 nM | 80 nM | 80 nM | 80 nM | –
COC(=O)c1ccc2c(c1)[C@@H](NC(=O)COC(=O)C=C(C)C)CCc1cc(OC)c(OC)c(OC)c1-2 | 16 nM | 3 nM | 3 nM | 16 nM | –
COC(=O)c1ccc2c(c1)[C@@H](NC(=O)COC(=O)CC(C)SC[C@@H](NC(C)=O)C(=O)OC)CCc1cc(OC)c(OC)c(OC)c1-2 (mixture of isomers) | 80 nM | 16 nM | 16 nM | 16 nM | –
